According to ChEMBL document CHEMBL4350958, “Rational Design of Short Peptide Variants by Using Kunitzin-RE, an Amphibian-Derived Bioactivity Peptide, for Acquired Potent Broad-Spectrum Antimicrobial and Improved Therapeutic Potential of Commensalism Coinfection of Pathogens” (J Med Chem, 2019):
In brackets after ≈: the same amount, converted by molar mass.

Columns and labels:
Escherichia coli [1] = experiment: Bactericidal activity against Escherichia coli K99 incubated for 24 hrs followed by replating on agar plate and measured after overnight incubation; format: functional; conditions: K99, 24 h, read-out: MBC>99.9
Outline: (§1)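 Mid-log bacteria diluted in MHB to (0.5–1) × 10^5 CFU/mL and mixed 1:1 with peptide serially diluted in 0.2% BSA. After 24 h at 37 °C, 50 μL of each mixture was plated on agar and incubated overnight. MBC taken as the lowest concentration killing >99.9% of cells. At least three independent experiments, each with three technical replicates.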

[2] = Conformational stability in sodium dodecyl sulfate at 35 uM by CD spectra analysis; format: physicochemical
Outline: (§2)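 CD spectra from 190 to 250 nm of peptide at 35 μM in 10 mM PBS, 30 mM SDS micelles or 50% TFE, recorded in a 1.0-mm quartz cell. Ellipticity was converted to mean residue ellipticity. Three independent scans, each averaged over more than 3 runs.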

Candida albicans [3] = experiment: Antifungal activity against Candida albicans cgmcc2.2086 measured after 48 hrs in presence of KCl by broth microdilution method; format: functional; conditions: cgmcc2.2086, 48 h
Candida albicans [4] = experiment: Antifungal activity against Candida albicans cgmcc2.2086 measured after 48 hrs in presence of FeCl by broth microdilution method; format: functional; conditions: cgmcc2.2086, 48 h
[5] = Therapeutic index, ratio of MHC10 for hemolytic activity in human RBC to MIC95 against Candida parapsilosis cgmcc2.3989; format: toxicity; conditions: human red blood cells (erythrocytes), read-out: TI
Outline: (§3)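 Therapeutic index = MHC divided by MIC. MHC is the lowest concentration giving >10% lysis of human RBC (1 h, 37 °C, 1-128 µM, A576). MIC is 95% growth inhibition by broth microdilution: bacteria in MHB 24 h at 37 °C; Candida in MOPS-buffered RPMI 1640 at (0.5–1) × 10^3 CFU mL−1, 48 h at 28 °C.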

[6] = test system: Staphylococcus epidermidis; experiment: Antibacterial activity against Staphylococcus epidermidis ATCC 12228 measured after 24 hrs; format: functional; conditions: ATCC 12228, 24 h
Outline: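 Broth microdilution adapted from NCCLS. Mid-log bacteria were diluted in MHB to a final (0.5–1) × 10^5 CFU mL−1. Peptides were serially diluted in 0.2% BSA and mixed with an equal volume of cells. After 24 h at 37 °C, MIC was read at A492 as the lowest concentration inhibiting 95% of growth. At least three independent experiments, each with three technical replicates.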

[7] = Therapeutic index, ratio of MHC10 for hemolytic activity in human RBC to MIC95 against Staphylococcus epidermidis ATCC 12228; format: toxicity; conditions: human red blood cells (erythrocytes), read-out: TI; outline: as §3
Escherichia coli [8] = experiment: Antibacterial activity against Escherichia coli ATCC 25922 measured after 18 to 24 hrs in presence of NH4Cl; format: functional
Staphylococcus aureus [9] = experiment: Antibacterial activity against methicillin-resistant Staphylococcus aureus ATCC 43300 measured after 24 hrs; format: functional; conditions: ATCC 43300, 24 h
Outline: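 Broth microdilution modified from NCCLS. Mid-log bacteria at (0.5–1) × 10^5 CFU mL−1 in MHB, mixed with peptides serially diluted in 0.2% BSA. Incubated 24 h at 37 °C, read at A492. MIC taken as lowest concentration giving 95% growth inhibition. At least three independent experiments, each with three technical replicates.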

Escherichia coli [10] = experiment: Bactericidal activity against Escherichia coli UB1005 incubated for 24 hrs followed by replating on agar plate and measured after overnight incubation; format: functional; conditions: UB1005, 24 h, read-out: MBC>99.9; outline: as §1
[11] = Therapeutic index, ratio of MHC10 for hemolytic activity in human RBC to MIC95 against Candida albicans cgmcc2.2086; format: toxicity; conditions: human red blood cells (erythrocytes), read-out: TI; outline: as §3
Staphylococcus aureus [12] = experiment: Bactericidal activity against Staphylococcus aureus ATCC 25923 incubated for 24 hrs followed by replating on agar plate and measured after overnight incubation; format: functional; conditions: ATCC 25923, 24 h, read-out: MBC>99.9
Outline: (§4)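 After the 24 h, 37 °C MHB microdilution MIC assay, 50 μL from each well was plated on agar and incubated overnight. MBC taken as lowest peptide concentration killing >99.9% of cells. At least three independent experiments, each with three technical replicates.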

Staphylococcus aureus [13] = experiment: Bactericidal activity against Staphylococcus aureus ATCC 29213 incubated for 24 hrs followed by replating on agar plate and measured after overnight incubation; format: functional; conditions: ATCC 29213, 24 h, read-out: MBC>99.9; outline: as §4
[14] = Conformational stability in sodium dodecyl sulfate assessed as beta-sheet conformation by measuring absorption spectra at minimum dichroic band at 35 uM by CD spectra analysis; format: physicochemical; outline: as §2
[15] = Conformational stability in sodium dodecyl sulfate assessed as beta-sheet conformation by measuring absorption spectra at maximum dichroic band at 35 uM by CD spectra analysis; format: physicochemical; outline: as §2
Candida albicans [16] = experiment: Fungicidal activity against Candida albicans cgmcc2.2086 incubated for 48 hrs followed by replating on YM agar plate and measured after 48 hrs; format: functional
Outline: (§5)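 Yeast diluted in MOPS-buffered RPMI 1640 to (0.5–1) × 10^3 CFU/mL (CLSI M27-A2, modified) and mixed 1:1 with peptide serially diluted in 0.2% BSA. After 48 h at 28 °C, 50 μL per well was plated on YM agar and incubated 48 h at 28 °C. MFC taken as the lowest concentration killing ≥99.9% of cells. Three or more independent experiments, triplicate wells.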

Candida parapsilosis = experiment: Fungicidal activity against Candida parapsilosis cgmcc2.3989 incubated for 48 hrs followed by replating on YM agar plate and measured after 48 hrs; format: functional; outline: as §5

Molecule	MBC (Escherichia coli [1])	Stability [2]	MIC95 (Candida albicans [3])	MIC95 (Candida albicans [4])	selectivity ratio [5]	MIC95 [6]	selectivity ratio [7]	MIC95 (Escherichia coli [8])	MIC95 (Staphylococcus aureus [9])	MBC (Escherichia coli [10])	selectivity ratio [11]	MBC (Staphylococcus aureus [12])	MBC (Staphylococcus aureus [13])	Activity [14]	Wavelength of maximum dichroic band [15]	MFC<=99.9 (Candida albicans [16])	MFC<=99.9 (Candida parapsilosis)
H-AARIILRNRFR-NH2	32 µM	Unstable	> 128 µM	> 128 µM	2	> 128 µM	2	16 µM	> 128 µM	32 µM	2	–	–	–	–	–	–
CC(C)(O/N=C(\C(=O)N[C@@H]1C(=O)N2C(C(=O)[O-])=C(C[n+]3ccccc3)CS[C@H]12)c1csc(N)n1)C(=O)O [CEFTAZIDIME]	1 µM (≈ 0.547 µg/mL)	–	> 128 µM	> 128 µM	–	16 µM (≈ 8.75 µg/mL)	–	2 µM	16 µM (≈ 8.75 µg/mL)	2 µM (≈ 1.09 µg/mL)	–	32 µM (≈ 17.5 µg/mL)	16 µM (≈ 8.75 µg/mL)	–	–	–	–
H-AARIILRIRFR-NH2	4 µM	–	8 µM	8 µM	25.4	2 µM	64	4 µM	2 µM	8 µM	25.4	4 µM	4 µM	216 to 220 nm	200 nm	8 µM	8 µM
H-AARIILRRRFR-NH2	16 µM	Unstable	128 µM	> 128 µM	3.17	16 µM	13.4	8 µM	16 µM	64 µM	3.17	64 µM	32 µM	–	–	–	128 µM
H-AARIILRARFR-NH2	4 µM	–	16 µM	16 µM	25.4	2 µM	90.5	2 µM	2 µM	4 µM	25.4	8 µM	8 µM	216 to 220 nm	200 nm	32 µM	16 µM
H-AAKIILNPKFR-NH2	–	Unstable	> 128 µM	> 128 µM	2	> 128 µM	2	> 128 µM	> 128 µM	–	2	–	–	–	–	–	–
H-AARIILRPRFR-NH2	32 µM	Unstable	> 128 µM	> 128 µM	2	> 128 µM	2	16 µM	> 128 µM	16 µM	2	–	–	–	–	–	–
H-AARRILRWIFR-NH2	8 µM	–	16 µM	8 µM	40.3	4 µM	45.2	4 µM	8 µM	4 µM	40.3	8 µM	8 µM	–	–	8 µM	16 µM
